Assay results of several laboratories.
Each line is one published result; the experiments were not run side by side.
Target: Rhodopsin kinase GRK7 (GRK7, Homo sapiens, UniProt Q8WTQ7)
Sequence (Q8WTQ7 1-553, as in one of the studies): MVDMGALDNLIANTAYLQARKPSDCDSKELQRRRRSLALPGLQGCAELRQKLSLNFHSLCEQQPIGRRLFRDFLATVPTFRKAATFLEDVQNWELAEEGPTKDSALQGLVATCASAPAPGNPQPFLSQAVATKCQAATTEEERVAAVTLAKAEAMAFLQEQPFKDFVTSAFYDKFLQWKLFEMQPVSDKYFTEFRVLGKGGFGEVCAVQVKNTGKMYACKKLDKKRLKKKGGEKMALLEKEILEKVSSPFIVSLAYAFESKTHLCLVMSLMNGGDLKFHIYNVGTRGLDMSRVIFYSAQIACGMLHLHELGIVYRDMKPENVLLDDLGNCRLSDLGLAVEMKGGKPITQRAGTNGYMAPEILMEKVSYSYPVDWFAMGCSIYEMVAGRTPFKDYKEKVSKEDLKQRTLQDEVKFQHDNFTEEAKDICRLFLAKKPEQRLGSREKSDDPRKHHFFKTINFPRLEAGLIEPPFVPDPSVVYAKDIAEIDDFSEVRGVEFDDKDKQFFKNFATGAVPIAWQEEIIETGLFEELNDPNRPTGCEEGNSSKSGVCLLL

| Compound | read-out | mode | technique | concentration | endpoint | value |
| --- | --- | --- | --- | --- | --- | --- |
| CC1=C(C#N)C(c2ccc3c(c2)c(NC(=O)c2ccccc2C)nn3C)C(C#N)=C(C)N1 | cell-free assay | – | competition with immobilised ligand | 1 µM | remaining binding | 70% |
| Cc1ccc(NC(=O)c2ccc(C)c(C(F)(F)F)c2)cc1C#Cc1nn(C2CCC(O)CC2)c2ncnc(N)c12 (stereo not drawn) | cell-free assay | – | – | 10 µM | remaining signal | 101% |
| CCC(=O)N[C@H]1CC[C@@H](C(=O)N(C)c2ccc(-c3nc4ccccc4o3)cc2)C1 | cell-free assay | – | competition with immobilised ligand | 1 µM | remaining binding | 82% |
| N#CCCc1ccc2c(c1)-c1[nH]c3ccc([N+](=O)[O-])cc3c1CC(=O)N2 | cell-free assay | – | – | 0.5 µM | remaining signal | 97.7% |
| CS(=O)(=O)c1cc(C2(NC(=O)c3cncc4c3cnn4-c3ccc(F)cc3)CC2)ccn1 | cell-free assay | – | competition with immobilised ligand | 1 µM | remaining binding | 96% |
| CC(C)(C)c1nc(-c2cccc(NS(=O)(=O)c3c(F)cccc3F)c2F)c(-c2ccnc(N)n2)s1 | enzyme activity | inhibitor | radiometric | 1 µM | remaining activity | 76% |
| CC(C)(O)[C@H]1CC[C@H](Nc2ccc3ncc(-c4cccc(C(F)(F)F)c4)n3n2)CC1 | enzyme activity | inhibitor | – | 1 µM | remaining activity | 38% |
| CN1CCN(c2cnc3c(C4CCN(C(=O)c5ccc(OC(F)(F)F)cc5N)CC4)ncnc3c2)CC1 | cell-free assay | – | competition with immobilised ligand | 1 µM | remaining binding | 87% |
| Cc1ccc(C(=O)Nc2ccc(CN3CCN(C)CC3)c(C(F)(F)F)c2)cc1C#Cc1cnc2cccnn12 | enzyme activity | inhibitor | – | 23.5 nM | remaining activity | 94% |
| Cc1cnc(NC2CCOCC2)nc1-n1cnc(C(=O)NC(CN)c2cc(F)cc(Cl)c2)c1 (stereo not drawn) | enzyme activity | inhibitor | radiometric | 1 µM | remaining activity | 85% |
| O=C(Nc1cnn(-c2csc(C(=O)NC3COC3)c2)c1)Nc1ccccc1Cl | enzyme activity | inhibitor | – | 5 µM | remaining activity | 96.4% |
| CN1CC(Oc2cnc(C#N)cc2-c2ccn3nc(NC(=O)C4CC4)cc3c2)C1 | enzyme activity | inhibitor | – | 1 µM | inhibition | -8% |
| COc1cc2ncnc(Nc3ccc(Oc4ccccc4)c(C)c3C)c2cc1OC | enzyme activity | inhibitor | – | 1 µM | inhibition | 0% |
| C#Cc1cccc(Nc2ncnc3cc(OCCOC)c(OCCOC)cc23)c1 | cell-free assay | – | – | 0.5 µM | remaining signal | 98.3% |
| CO[C@@H](C)c1c(Nc2ccc([C@H](N(C)C(=O)C3CCS(=O)(=O)CC3)C(F)(F)F)cc2)cnc2cc(Cl)nn12 | cell-free assay | – | competition with immobilised ligand | 1 µM | remaining binding | 100% |
| O=C1NC(=O)c2cc(Nc3ccc(F)cc3)c(Nc3ccc(F)cc3)cc21 | cell-free assay | – | – | 0.5 µM | remaining signal | 106% |
| COc1cc(Cl)c(C(=O)N[C@@H](CN[C@H]2CC[C@@H](N)CC2)Cc2ccc(C#N)cc2)cc1-c1ccc(CN[C@H](C)c2ccc(C)cc2)o1 | enzyme activity | inhibitor | – | 1 µM | remaining activity | 102% |
| Cc1cc(NC(=O)c2cccc3cc(-c4cccc5[nH]nc(N)c45)ccc23)ccc1F | enzyme activity | inhibitor | – | 0.1 µM | activity vs control | 114% |
